Drawing on ChEMBL document CHEMBL1687919, “Design, synthesis, and structure-activity relationship of Trypanosoma brucei leucyl-tRNA synthetase inhibitors as antitrypanosomal agents” (J Med Chem, 2011), this text covers IC50 for 49 compounds.

Molecules are shown by their SMILES. A value given as a limit tells only on which side of the number the result lay.

In assay [1] the test system is Trypanosoma brucei brucei. Nature of the assay: Antitrypanosomal activity against bloodstream-form Trypanosoma brucei brucei 427 after 72 hrs. The class given is functional, organism-based. Conditions: Trypanosoma brucei, 427, 72 h. The essentials:
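HMI-9 with 10% FBS, 10% Serum Plus and pen/strep; log-phase parasites at final 1.0 × 10^5/mL, 0.4% DMSO. Serially diluted compound, 72 h at 37 °C, 5% CO2, then resazurin for 2-4 h more. Fluorescence read at ex 544/em 590 nm. Triplicates averaged, IC50 from sigmoidal dose-response fit; suramin and pentamidine as positive controls.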

The next assay concerns L929. Briefly: Cytotoxicity against mouse L929 cells after 72 hrs. The class given is cell-based. Conditions: L929, 72 h. The essentials: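 Fibroblasts grown in D-MEM with 10% FBS and pen/strep, kept subconfluent. Seeded from 1 × 10^4/mL suspension, attached overnight, medium replaced, serially diluted compound added from DMSO. Exposure 72 h at 37 °C, 5% CO2. Resazurin added for 3-4 h more, fluorescence read at ex 544/em 590 nm.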

Assay [2] is described as follows: Inhibition of Trypanosoma brucei TREU927 Leucyl-tRNA Synthetase expressed in Escherichia coli BL21 (DE3)-RIPL using [14C]Leu by scintillation counting. The essentials:
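Compound preincubated 20 min at 37 °C without ATP, then started with 4 mM ATP. After 15 min, TCA-precipitated on filters. Nine-point IC50 curves, sigmoidal fit, reference inhibitor per batch.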

What is called IC50 is the concentration that inhibits the measured activity by half.

Turning to `CCOC(=O)C(C)(C)Oc1ccc2c(c1)B(O)OC2`, the 50% inhibitory concentration (IC50) in assay [1] is 5.49 µM; with L929, greater than 10 µg/mL; in assay [2], 2.1 µM.

Regarding `CC(=O)C(C)Oc1ccc2c(c1)B(O)OC2` (stereo not drawn), the concentration for half-maximal inhibition (IC50) was 2.09 µM in assay [1], greater than 10 µg/mL in the assay on L929 and 3.8 µM in assay [2].

The compound `O=C(NC1CCCCC1)Oc1ccc2c(c1)B(O)OC2` showed an IC50 in assay [2] of 32.3 µM.

`CCOC(=O)/C=C/c1cccc2c1B(O)OC2` showed a concentration for half-maximal inhibition (IC50) in assay [2] greater than 1000 µM.

The compound `COC(COc1ccc2c(c1)B(O)OC2)OC` came in with an IC50 in assay [2] of 71.3 µM.

On to `CCOC(=O)CCc1cccc2c1B(O)OC2`, for which the IC50 in assay [2] was greater than 1000 µM.

In turn, `OB1OCc2ccccc21` [BENZOXABOROLE] had a concentration for half-maximal inhibition (IC50) in assay [2] of 22.1 µM.

As for `CC(C)Oc1ccc2c(c1)B(O)OC2`, inhibition in assay [2] was half-maximal at 15.8 µM (IC50).

Turning to `COC(=O)COc1ccc2c(c1)B(O)OC2`, the 50% inhibitory concentration (IC50) was 1.22 µM in assay [1], greater than 10 µg/mL in the assay with L929 and 3.6 µM in assay [2].

Take `OB1OCc2ccc(OCc3ccccn3)cc21`: in assay [2], the IC50 was greater than 100 µM.

Regarding `CCOC(=O)CCc1ccc2c(c1)B(O)OC2`, the IC50 in assay [2] is 16.7 µM.

With `CCOC(=O)COc1ccc2c(c1)B(O)OC2`, the IC50 in assay [1] is 0.72 µM; with L929, greater than 10 µg/mL; in assay [2], 3.5 µM.

As for `OB1OCc2ccc(Oc3ccc4ccccc4n3)cc21`, the concentration for half-maximal inhibition (IC50) in assay [2] turned out to be 63 µM.

The compound `COCCOc1ccc2c(c1)B(O)OC2` yielded a concentration for half-maximal inhibition (IC50) in assay [2] greater than 100 µM.

In assay [2], `O=C(Nc1ccccc1)Oc1ccc2c(c1)B(O)OC2` gave a 50% inhibitory concentration (IC50) of 43.1 µM.

`CCOC(=O)/C=C/c1ccc2c(c1)B(O)OC2` showed an IC50 in assay [2] of 578 µM.

With `O=C(/C=C/c1ccc2c(c1)B(O)OC2)c1ccccc1`, in assay [2], the IC50 came out at 209 µM.

On to `OB1OCc2ccc(OCc3ccccc3F)cc21`, for which half-maximal inhibition in assay [2] (IC50) was put at 25.6 µM.

In assay [2], `CCOc1ccc2c(c1)B(O)OC2` gave an IC50 of 13 µM.

Take `OCCCc1ccc2c(c1)B(O)OC2`: the IC50 in assay [2] stood at 688 µM.

`CC(=O)C(C)(C)Oc1ccc2c(c1)B(O)OC2`: the concentration for half-maximal inhibition (IC50) was 0.37 µM in assay [1], greater than 10 µg/mL with L929 and 5 µM in assay [2].

With `OCCCc1cccc2c1B(O)OC2`, the half-inhibitory concentration (IC50) in assay [2] worked out at 541 µM.

`N=C(N)c1ccc(OCCCCCOc2ccc(C(=N)N)cc2)cc1` [PENTAMIDINE] registered an IC50 in assay [1] of 0.026 µM.

Take `CCCC(=O)C(CC)Oc1ccc2c(c1)B(O)OC2` (stereo not drawn): the IC50 in assay [1] is 12.9 µM; in the assay with L929, greater than 10 µg/mL; in assay [2], 2.9 µM.

Consider `CCC(O)C(C)Oc1ccc2c(c1)B(O)OC2` (stereo not drawn), for which, in assay [2], the IC50 is greater than 100 µM.

In assay [1], `Cc1ccc(C(=O)Nc2ccc(S(=O)(=O)O)c3cc(S(=O)(=O)O)cc(S(=O)(=O)O)c23)cc1NC(=O)c1cccc(NC(=O)Nc2cccc(C(=O)Nc3cc(C(=O)Nc4ccc(S(=O)(=O)O)c5cc(S(=O)(=O)O)cc(S(=O)(=O)O)c45)ccc3C)c2)c1` [SURAMIN] returned an IC50 of 0.005 µM.

Compound `CC(C)(C)NC(=O)COc1ccc2c(c1)B(O)OC2` showed a half-maximal inhibitory concentration (IC50) in assay [2] greater than 100 µM.

In assay [2], `O=C(/C=C/c1cccc2c1B(O)OC2)c1ccccc1` had an IC50 of 412 µM.

In turn, `OB1OCc2ccc(OCc3ccccc3)cc21` displayed an IC50 in assay [2] of 30.6 µM.

`CC(=O)C(Oc1ccc2c(c1)B(O)OC2)C(C)C` (stereo not drawn): the figures for the half-maximal inhibitory concentration (IC50) (in assay [1]; in the assay with L929; in assay [2]) were 2.74 µM, greater than 10 µg/mL and 4.5 µM, respectively.

Take `CCC(Oc1ccc2c(c1)B(O)OC2)C(C)=O` (stereo not drawn): the IC50 in assay [1] is 3.76 µM; in the assay with L929, greater than 10 µg/mL; in assay [2], 3.5 µM.

The compound `OB1OCc2ccc(O)cc21` had a 50% inhibitory concentration (IC50) in assay [2] of 30.9 µM.

Take `CCC(=O)C(C)Oc1ccc2c(c1)B(O)OC2` (stereo not drawn): the figures for the concentration for half-maximal inhibition (IC50) (in assay [1]; with L929; in assay [2]) were 8.25 µM, greater than 10 µg/mL and 2.5 µM, respectively.

Compound `CC(C)CC(=O)COc1ccc2c(c1)B(O)OC2` gave a concentration for half-maximal inhibition (IC50) in assay [2] of 67.6 µM.

For the compound `CCNC(=O)COc1ccc2c(c1)B(O)OC2`, the IC50 in assay [2] worked out at 77.7 µM.

Take `CCOC(=O)C(Oc1ccc2c(c1)B(O)OC2)c1ccccc1` (stereo not drawn): in assay [2], the IC50 worked out at 41.7 µM.

Compound `CCC(=O)COc1ccc2c(c1)B(O)OC2` registered an IC50 in assay [2] of 27.2 µM.

For the compound `CC(C)(C)OC(=O)COc1ccc2c(c1)B(O)OC2`, the half-inhibitory concentration (IC50) in assay [1] was 2.61 µM; in the assay with L929, greater than 10 µg/mL; in assay [2], 7.4 µM.

`O=C(O)COc1ccc2c(c1)B(O)OC2` came in with a concentration for half-maximal inhibition (IC50) in assay [2] greater than 100 µM.

Regarding `CCCC(Oc1ccc2c(c1)B(O)OC2)C(C)=O` (stereo not drawn), the half-inhibitory concentration (IC50) in assay [2] amounted to 31.4 µM.

On to `O=C1c2ccccc2C(=O)N1CCCOc1ccc2c(c1)B(O)OC2`, for which, in assay [2], the IC50 is greater than 100 µM.

As to `CCOC(=O)C(CC)Oc1ccc2c(c1)B(O)OC2` (stereo not drawn), the IC50 in assay [1] is 11.3 µM; with L929 it was greater than 10 µg/mL; in assay [2], 1.6 µM.

On to `CCCOc1ccc2c(c1)B(O)OC2`, for which the IC50 in assay [2] is 30.9 µM.

In assay [2], `CC(C)(C)OC(=O)NCCOc1ccc2c(c1)B(O)OC2` returned a concentration for half-maximal inhibition (IC50) greater than 100 µM.

Take `CCCCOc1ccc2c(c1)B(O)OC2`: the IC50 in assay [2] came to 54.3 µM.

As to `CCOC(=O)C(C)Oc1ccc2c(c1)B(O)OC2` (stereo not drawn), the IC50 was 3 µM in assay [1], greater than 10 µg/mL in the assay with L929 and 2.8 µM in assay [2].

In assay [2], `O=CCOc1ccc2c(c1)B(O)OC2` showed a 50% inhibitory concentration (IC50) greater than 100 µM.

The compound `CCCC(=O)COc1ccc2c(c1)B(O)OC2` registered an IC50 in assay [2] of 30.8 µM.

As to `OB1OCc2ccc(OCC3CCCCC3)cc21`, the half-maximal inhibitory concentration (IC50) in assay [2] was greater than 100 µM.
